# Assay results of several laboratories.
# Protocols differ between the studies behind these lines.
Structure (SMILES),target or system,assay,test system,conditions,measurement,result
NC/C(=C\F)COc1cccc(Cn2c(=S)[nH]c(=O)c3[nH]cnc32)c1,"ATP-dependent translocase ABCB1 (ABCB1, Homo sapiens, UniProt P08183)","transporter efflux, inhibitor",,30 µM,inhibition,< 50%
Cc1cc(C)c(CNC(=O)c2cc(Cl)c3c(c2C)O[C@@](C)([C@H]2CC[C@H](N(C)C)CC2)O3)c(=O)[nH]1,,,Caco-2,10 µM,Papp B→A,204 nm/s
O=c1c(-c2ccc(O)cc2)coc2c([C@@H]3O[C@H](CO)[C@@H](O)[C@H](O)[C@H]3O)c(O)ccc12,,,Caco-2,"100 µg/mL, 2 h",Papp B→A,56.6 nm/s
COc1cc(/C=C/c2cc(/C=C/c3ccc(O)c(OC)c3)n(-c3ccc(Cl)cc3Cl)n2)ccc1O,WRL68,"cell growth or viability, MTT",,48 h,CC50,> 99 µM
CCN1CCN(Cc2ccc(Nc3nc4ccc(Oc5ccnc(NC(=O)C6CCN(C)CC6)c5)cc4n3C)cc2C(F)(F)F)CC1,,,,,pKa,8.8
N#Cc1ccc(C[C@H](Nc2ncc(-c3ccc(F)cc3)o2)C(=O)N2CCc3ccccc32)cc1,,,aqueous buffer,"2 h, pH 7.4, 37 °C",kinetic solubility,1.8 µM
COc1ccc(-c2nn(-c3ccccc3)cc2C=NNc2cn[nH]c(=O)c2Cl)cc1,Jurkat,"cell growth or viability, imaging",,,CC50,> 40 µM
COc1cc(C2Oc3cc([C@H]4Oc5cc(O)cc(O)c5C(=O)[C@@H]4O)ccc3OC2CO)ccc1O (stereo partly shown),,,Caco-2,"100 µg/mL, 2 h",Papp B→A,172 nm/s
COc1cc(/C=C/C(=O)/C=C/c2ccc(O)c(OC)c2)ccc1O,WRL68,"cell growth or viability, MTT",,"3.2 µg/mL, 48 h",viability,11.5%
CC[C@H](C)[C@H](NC(=O)[C@H](CCC(=O)O)NC(=O)[C@H](CCC(=O)O)NC(=O)[C@@H]1CCCN1C(=O)[C@H](CO)NC(=O)[C@H](C)NC(=O)[C@H](CC(=O)O)NC(=O)[C@H](CCC(=O)O)NC(=O)[C@H](CCC(=O)O)NC(=O)[C@@H]1CCCN1C(=O)[C@H](CCCCNC(=O)COCCOCCNC(=O)COCCOCCNC(=O)CC[C@H](NC(=O)CCCCCCCCCCCCCCCCC(=O)O)C(=O)O)NC(=O)[C@H](C)NC(=O)[C@@H]1CCCN1C(=O)[C@H](C)NC(=O)CC(C)C)C(=O)N[C@@H](CCC(N)=O)C(=O)N[C@@H](CCCNC(=N)N)C(=O)N[C@@H](Cc1ccc(O)cc1)C(=O)N[C@@H](Cc1ccc(O)cc1)C(=O)N[C@H](C(=O)N[C@@H](CO)C(=O)N[C@@H](CC(C)C)C(=O)N[C@@H](CCCNC(=N)N)C(=O)N[C@@H](Cc1c[nH]cn1)C(=O)N[C@@H](Cc1ccc(O)cc1)C(=O)N[C@@H](Cc1ccc(O)cc1)C(=O)N[C@@H](CC(N)=O)C(=O)N[C@@H](Cc1c[nH]c2ccccc12)C(=O)N[C@@H](CC(C)C)C(=O)N[C@H](C(=O)N[C@@H](CCCNC(=N)N)C(=O)N[C@@H](CCC(N)=O)C(=O)N[C@@H](CCCNC(=N)N)C(=O)N[C@@H](Cc1ccc(O)cc1)C(N)=O)[C@@H](C)O)C(C)C,,,"male beagle dog, plasma","subcutaneous, 5 nmol/kg",Tmax,32 h
